Shown are actives, neighbours in structure and some others; about 1.4% of the full set was active somewhere.
FXIa inh = inhibitors of human coagulation factor XIa; 220,000 tested, 0.14% active; purified FXIa, Boc-Glu-Ala-Arg-AMC fluorogenic substrate; inhibition, % at 5 µM; P03951; AID 798;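 active = inhibition of at least 40%; inactive = inhibition below 40%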;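 note: fluorescence of freed AMC excited at 355 nm; 0% = enzyme without compound and 100% = no enzyme blank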
Target sequence (P03951 19-387 limits assumed): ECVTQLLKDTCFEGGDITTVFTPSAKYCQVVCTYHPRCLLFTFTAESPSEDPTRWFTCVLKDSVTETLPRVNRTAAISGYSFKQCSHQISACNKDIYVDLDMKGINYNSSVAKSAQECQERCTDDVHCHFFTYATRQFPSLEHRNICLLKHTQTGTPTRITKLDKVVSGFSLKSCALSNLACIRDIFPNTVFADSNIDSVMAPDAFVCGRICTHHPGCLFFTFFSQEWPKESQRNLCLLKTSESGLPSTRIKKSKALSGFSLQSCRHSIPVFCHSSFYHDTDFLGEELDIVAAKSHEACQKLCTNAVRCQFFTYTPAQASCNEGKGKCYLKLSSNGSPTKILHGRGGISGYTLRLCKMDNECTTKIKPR
Target sequence (P03951 388-625 limits assumed): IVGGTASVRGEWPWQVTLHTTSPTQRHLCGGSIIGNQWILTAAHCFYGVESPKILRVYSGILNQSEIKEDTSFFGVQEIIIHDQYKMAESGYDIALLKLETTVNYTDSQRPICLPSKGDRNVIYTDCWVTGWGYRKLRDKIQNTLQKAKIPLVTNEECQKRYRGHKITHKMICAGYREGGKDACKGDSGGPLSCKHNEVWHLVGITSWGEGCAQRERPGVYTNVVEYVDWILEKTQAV
hK5 inh = blocks human kallikrein 5 protease activity | recombinant hK5, fluorogenic AMC substrate cleavage | 210,000 tested, 0.59% active | AID 873 | Q9Y337 | inhibition, % at 5 µM;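 active = inhibition of 40% or more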;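 note: 0% = enzyme controls without compound and 100% = no-enzyme blanks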
thrombin 1536 = thrombin (human) inhibition. AID 1046. inhibition, % at 5 µM. 220,000 tested, 0.26% active. alpha-thrombin, Boc-VPR-AMC fluorogenic substrate cleavage;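 active = inhibition at or above 40%; inactive = inhibition below 40%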;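 note: 0% = enzyme with no compound and 100% = wells without enzyme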
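System: Human alpha-thrombin protein | Medium: pH 7.5 Tris (50 mM) with NaCl 150 mM, Tween 20 0.05% | Times: Enzyme reaction carried out at room temperature | Detection: AMC fluorescence, 355/460 nm | Evaluation: Percent inhibition scaled between no-compound controls and no-enzyme blanks | Benchmarks: Enzyme without compound as high, wells lacking enzyme as low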
m-calpain inh = blocks pig calpain II enzyme activity; purified calpain II, fluorogenic peptide substrate, 30 min; inhibition, % at 16 µM; 220,000 tested, 0.37% active; AID 1236;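 active = inhibition above about 50%, limit read from the data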
FXIIa inh 1536 = blocks human coagulation factor XIIa protease activity; P00748; purified FXIIa, Boc-QGR-AMC fluorogenic substrate, 2 h; inhibition, % at 5 µM; 220,000 tested, 0.3% active; in the data active = inhibition above about 40%;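 note: 0% = enzyme with no compound and 100% = blank without enzyme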
The depositor's hits bear a star; i = inactive; . = no result shown.

SMILES	FXIa inh	hK5 inh	thrombin 1536	m-calpain inh	FXIIa inh 1536
O=C(CN1CCOCC1)Nc1cccc(S(=O)(=O)N2CCCCCC2)c1	0.5	-1.0	.	-13.4	2.9
O=C(NNS(=O)(=O)c1ccc(Br)cc1)c1csnn1	1.2	-9.0	-2.1	9.0	6.0
S=C(NCc1cccs1)NCC1CCCO1 (configuration not stated)	26.0	13.7	60.1*	28.8	24.9
COc1cc(NS(=O)(=O)c2ccc(NC(=S)NC(=O)c3sc4ccccc4c3Cl)cc2)ncn1	-2.5	-21.5	-8.8	57.5*	0.5
Cc1occc1C(=O)NNC(=O)c1ccccc1C(=O)O	-5.8	-6.8	-4.6	7.4	-0.2
Cc1cc(NS(=O)(=O)c2ccc(N3C(=O)C4C5C=CC(C5)C4C3=O)cc2)nc(C)n1 (configuration not stated)	66.8*	-9.8	0.2	-7.7	4.5
Cc1c(C(=O)N2CCOCC2)sc2ncnc(N3CCc4ccccc4C3)c12	16.5	7.5	1.7	15.0	45.2*
COc1cccc(NC(=S)NCc2cccs2)c1	10.7	-8.6	-2.2	29.1	13.7
Cc1ccc(C(=O)c2ccccc2C(=O)OCC(=O)NC(C)(C)C)cc1	2.1	3.2	2.0	29.3	16.6
O=[N+]([O-])c1ccc(N2CCN(S(=O)(=O)c3ccc(Cl)cc3)CC2)cc1NCC1CCCO1 (configuration not stated)	9.5	-1.2	2.7	29.5	18.3
Cc1ccccc1-n1cc(CNC(=O)CCc2nnc(CCc3ccccc3)o2)cn1	9.3	5.2	-8.8	12.6	12.9
Cc1ccc(C2=NNC(=O)C(c3ccc(Cl)cc3)C2)cc1 (configuration not stated)	2.0	-20.8	-11.4	-19.2	0.5
CC(=O)Cc1nsc(NC(=O)c2cccc(F)c2)n1	24.9	52.3*	0.5	17.6	21.0
Nc1c(Cl)cc2c(c1Oc1ccccc1)C(=O)c1ccccc1C2=O	8.6	-7.1	4.9	52.8*	11.9
O=C(c1ccco1)N(Cc1ccccc1)c1cccc([N+](=O)[O-])c1	-3.8	1.8	-3.3	27.3	5.2
CCOC(=O)c1ccc(NC(=O)Nc2cccc(C)n2)cc1	45.0*	11.0	14.9	36.5	20.4
O=C(N/N=C/c1ccc(Cl)c([N+](=O)[O-])c1)C1CC1	8.8	11.8	12.4	54.2*	18.2
COc1ccc(NC(=S)N(CCCN2CCOCC2)Cc2cn(C)c3ccccc23)cc1	4.0	-11.6	-0.1	54.1*	9.1
O=C(N/N=C/C(Cl)=C\c1ccccc1)c1cnccn1	7.1	56.3*	17.0	9.8	17.9
CC(C(=O)O)n1cc(Cl)cn1 (configuration not stated)	25.1	50.9*	15.2	17.1	26.7
COC(=O)[C@H](CC(C)C)NC(=O)NC1CCCCC1C (some centres not stated)	4.2	2.6	2.2	-19.7	12.0
O=C(COC(=O)c1ccc(Cl)c(S(=O)(=O)N2CCCCC2)c1)NCc1ccco1	9.4	.	10.3	4.3	17.7
CC(Sc1nnc2ccccn12)C(=O)Nc1ccc(Cl)cn1 (configuration not stated)	0.8	-7.8	-6.4	0.6	16.9
COc1ccc(-c2cc(C(F)(F)F)c(C#N)c(SCC(=O)O)n2)cc1OC	35.2	48.5*	9.2	-86.9	18.2
CC(=O)c1c(NCCc2ccccc2)nc(=S)n(-c2ccccc2)c1C	-6.4	0.3	-15.9	31.3	10.0
SMILES	FXIa inh	hK5 inh	thrombin 1536	m-calpain inh	FXIIa inh 1536
O=C1N=C(N2CCN(c3ccccc3)CC2)S/C1=C/c1cccs1	8.2	2.0	-6.2	19.9	9.6
CCn1cc(C(=O)NCc2cccnc2)c(=O)c2cc(F)c(N3CCN(C(=O)c4ccco4)CC3)cc21	15.1	4.1	1.1	-254.7	41.3*
Cc1nn(CC(=O)N2CCc3ccccc3C2)c(C)c1[N+](=O)[O-]	37.5	22.1	-0.7	13.1	85.3*
CCOCCNC(=O)c1ccc2c3c(cccc13)CC2	-2.6	-20.3	-2.5	i	10.8
O=C1NC(=Nc2ccccc2)S/C1=C/c1cccs1	32.7	26.4	5.6	106.1*	45.2*
CCN(CC)C(=O)CSc1ccccc1N	2.6	46.9*	11.9	15.9	2.2
CCC1CCC2(CC1)SCC(=O)N2c1ccccc1 (configuration not stated)	59.2*	63.3*	13.0	20.0	29.6
Cc1ccc(N=C(N)N=C(N)N)c(C)c1	1.2	3.4	-12.2	-23.6	6.6
COc1ccc(CNC(=O)CCc2nc3cc(S(=O)(=O)N(C)C)ccc3n2C)cc1OC	1.2	1.3	-8.1	-14.8	6.9
CCOC(=O)CC1(C)OCC(C[N+]2(C)CCCCC2)O1 (configuration not stated)	5.4	18.5	6.9	-4.4	12.1
COc1ccccc1NC(=O)c1sc(NC(=O)c2ccco2)c(C#N)c1C	-9.1	-6.7	-3.5	-37.5	6.6
CCOC(=O)c1cnc(-n2nc(C)cc2C)nc1Nc1ccc(OC)cc1	-4.6	-10.2	15.6	53.8*	1.3
COc1ccc(/C=N/NC(=O)Cn2c(Cc3ccc(OC)c(OC)c3)nc3ccccc32)cc1	2.9	-3.0	0.4	14.8	5.6
N=c1c(C(=O)NCc2ccco2)cc2c(=O)n3ccccc3nc2n1CCc1ccccc1	5.6	-26.7	0.5	-284.3	7.8
O=C(c1ccco1)N(Cc1cccc([N+](=O)[O-])c1)c1ccc(Br)cc1	2.2	.	-2.6	51.7*	5.9
CC(C)NC(=O)C1CCCN(S(=O)(=O)c2cccs2)C1 (configuration not stated)	-6.1	-31.0	-3.4	25.9	-1.2
N#Cc1ccc(OCC(O)CS(=O)(=O)c2ccccc2)cc1 (configuration not stated)	-2.2	-7.1	3.7	-25.1	5.2
O=C(O)c1cccc(N2C(=O)/C(=C/c3ccc(SCc4ccc(Cl)cc4)o3)SC2=S)c1	-2.8	-5.5	3.5	69.3*	11.3
CC(C)(C)NC(=O)c1cc([N+](=O)[O-])ccc1N1CCCCC1	6.4	63.2*	72.7*	17.1	3.3
Cc1csc(NC(=O)Cc2c[nH]c3ccccc23)n1	-7.8	12.0	-3.7	8.5	40.5*
Cc1cc(N2CCN(c3ccccc3)CC2)nc(-c2ccccc2)n1	3.2	65.3*	83.3*	14.0	22.7
CC(Sc1nnnn1-c1ccccc1)C(=O)Nc1ccc(Cl)cn1 (configuration not stated)	17.4	51.5*	16.1	17.1	2.2
Cc1nnc(NC(=O)c2cccc(F)c2)s1	3.5	43.9*	6.6	9.1	15.9
Cc1[nH]c(=O)[nH]c(=O)c1S(=O)(=O)N1CCC(C(=O)N2CCN(c3cccc(C(F)(F)F)c3)CC2)CC1	-2.3	0.0	-2.0	16.3	8.4
CCOCCCNCc1ccc(OCc2ccccc2C)c(OC)c1	-2.6	-2.2	-2.3	-4.2	4.2

Screens: PubChem BioAssay, several laboratories
